Source: PMC3767132 (Organic & biomolecular chemistry, 2012)
Like-named read-outs stand apart in the source and are kept apart here.

Key:
HUVEC [1] = experiment: HUVEC cell-viability assay using calcein-AM; type: cell-based, human; details: for IC50: Homo sapiens, HUVEC, read-out: IC50 Calcein-AM HUVEC
HFF = HFF cell-viability assay using calcein-AM; type: cell-based, human; details: for IC50: Homo sapiens, HFF, read-out: IC50 Calcein-AM HFF
hMetAP1 = hMetAP1 (Homo sapiens, UniProt P53582); experiment: human MetAP1 enzyme assay; type: biochemical; details: for b = bottom value in the dose-response curve, hMetAP1: noted only when above 15%
HUVEC [2] = experiment: HUVEC proliferation assay using [3H]-thymidine incorporation; type: cell-based, human
hMetAP2 = hMetAP2 (Homo sapiens, UniProt P50579); experiment: human MetAP2 enzyme assay; type: biochemical; details: for b = bottom value in the dose-response curve, hMetAP2: noted only when above 15%; for inhibition at 10 µM: read-out: inhibition of MetAP2 activity in HTS
Sequence of hMetAP2 (P50579 whole entry): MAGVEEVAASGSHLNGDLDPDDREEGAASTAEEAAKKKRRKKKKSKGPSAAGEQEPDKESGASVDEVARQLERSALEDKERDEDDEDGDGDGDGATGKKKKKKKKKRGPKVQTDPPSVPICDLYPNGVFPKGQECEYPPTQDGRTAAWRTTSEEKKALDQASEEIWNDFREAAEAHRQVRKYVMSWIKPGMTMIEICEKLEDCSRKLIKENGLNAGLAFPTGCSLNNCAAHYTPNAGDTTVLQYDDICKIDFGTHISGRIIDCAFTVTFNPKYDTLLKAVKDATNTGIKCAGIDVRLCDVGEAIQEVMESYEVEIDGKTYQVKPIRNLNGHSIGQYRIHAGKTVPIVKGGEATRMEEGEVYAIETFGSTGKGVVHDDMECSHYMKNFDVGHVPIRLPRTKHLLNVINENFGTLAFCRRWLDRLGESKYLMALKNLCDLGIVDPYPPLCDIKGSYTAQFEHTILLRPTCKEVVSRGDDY

MetAP = experiment: Immunoblot of Met-14-3-3γ; type: cell-based, human; details: for Immunoblot Met-14-3-3γ: compound treated HUVEC lysates, 24 h, signal relative to DMSO = 1.0; for effect on the levels of Met-14-3-3γ: up to 10 μM, HUVEC, data not shown
Summary of the method: (§1)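 HUVEC were exposed to test compound for 24 h, typically at 5 μM (some up to 10 μM), with DMSO as negative control. Lysates were immunoblotted for Met-14-3-3γ, 14-3-3γ, Ac-p53 and total p53. Band densities were taken as Met-14-3-3γ/14-3-3γ and Ac-p53/p53 per lane, relative to DMSO = 1.0. Ac-p53 was scored −(<2.0), +(2.0–7.0), ++(7.1–11.6), +++(>11.6).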

SIRT1 = experiment: Immunoblot of Ac-p53; type: cell-based, human; details: for Immunoblot Ac-p53: compound treated HUVEC lysates, 24 h, signal relative to DMSO = 1.0; for effect on the levels of Ac-p53: up to 10 μM, data not shown
Summary of the method: as §1

Jurkat-T = experiment: Jurkat T proliferation assay, 3H-T uptake; type: cell-based; details: for IC50: Homo sapiens, Jurkat, read-out: IC50 3H-T Uptake Jurkat-T
HeLa = HeLa proliferation assay, 3H-T uptake; type: cell-based; details: for IC50: Homo sapiens, HeLa, read-out: IC50 3H-T Uptake HeLa
[3] = IC50 hMetAP1, enzyme assay, 10 μM Co2+
[4] = Homo sapiens, HUVEC, read-out: IC50 HUVEC
[5] = read-out: IC50 hMetAP2, enzyme assay, 10 μM Mn2+
[6] = read-out: IC50 hMetAP1, enzyme assay, 10 μM Co2+
[7] = read-out: IC50 HUVEC, proliferation, 3H-T uptake
[8] = Homo sapiens, HUVEC, read-out: IC50 HUVEC, proliferation, 3H-T uptake

Compound | IC50 (hMetAP1; [3]) | IC50 (HUVEC [2]; [4]) | IC50 (hMetAP2; [5]) | IC50 (hMetAP1; [6]) | IC50 (HUVEC [2]; [7]) | IC50 (hMetAP2) | also measured
Oc1c(C(c2ccccc2)N2CCOCC2)cc(Cl)c2cccnc12 (centres unmarked) [Entry 18, 5-Chloro-7-(morpholino(phenyl)methyl)quinolin-8-ol] | 14 µM | 1.92 ± 0.6 µM |  |  |  |  | IC50 (HUVEC [1]): 3.55 ± 0.9 µM; b = bottom value of the curve, Calcein-AM HFF (HFF): 18%; IC50 (HFF): 3.66 ± 0.7 µM
Oc1c(Br)cc(Br)c2cccnc12 [Entry 10] |  |  | > 15 µM | > 15 µM | 2.53 ± 0.71 µM |  | 
O=S(=O)(O)c1ccc(O)c2ncccc12 [Entry 6] |  |  | > 15 µM |  | > 50 µM |  | 
Nc1cccc2cccnc12 [Entry 31, 8-aminoquinoline] | > 15 µM |  |  |  |  | > 15 µM | IC50 (HUVEC [2]; [8]): > 50 µM
N#Cc1ccc2cccc(O)c2n1 [Entry 3] |  |  | > 15 µM | > 15 µM | > 50 µM |  | 
C=CCOc1c(Cl)cc(Cl)c2cccnc12 [Entry 28, 8-(Allyloxy)-5,7-dichloroquinoline] | > 15 µM | 2.32 ± 0.23 µM |  |  |  | > 15 µM | 
Oc1c(I)cc(Cl)c2cccnc12 [Entry 7, Clioquinol, reference compound] | > 15 µM | 2.42 ± 0.5 µM |  |  |  | 2.39 ± 0.31 µM | IC50 (hMetAP1; IC50 MetAP1 with Co2+, Co2+ metalloform, data not shown): > 50 µM
COc1ccc(N2CCN(Cc3cc(Cl)c4cccnc4c3O)CC2)cc1 [Entry 17, 5-Chloro-7-((4-(4-methoxyphenyl)piperazin-1-yl)methyl)-quinolin-8-ol] | > 15 µM | 1.46 ± 0.33 µM |  |  |  | > 15 µM | Immunoblot Met-14-3-3γ (MetAP): − (−, >1.5); level of Ac-p53 compared to DMSO treated cells (SIRT1; 10 μM, HUVEC): did increase; Immunoblot Ac-p53 (SIRT1): + (+, 2.0–7.0)
C=CCOc1cccc2ccc(C#N)nc12 [Entry 30, 8-(Allyloxy)quinoline-2-carbonitrile] | > 15 µM | > 50 µM |  |  |  | > 15 µM | 
Oc1c(Br)cc(Cl)c2cccnc12 [Entry 8] |  |  | > 15 µM | > 15 µM | 2.21 ± 0.6 µM |  | 
Oc1c(Cl)cc(Cl)c2cccnc12 [Entry 9] |  |  | > 15 µM | > 15 µM | 3.64 ± 0.53 µM |  | 
Nc1ccc(O)c2ncccc12 [Entry 34, 5-aminoquinolin-8-ol] | 8.92 ± 1.2 µM | 0.218 ± 0.04 µM |  |  |  | 11.9 µM | Immunoblot Met-14-3-3γ (MetAP): − (−, >1.5); effect on the levels of Met-14-3-3γ (MetAP): no effect; b = bottom value of the curve, Calcein-AM HUVEC (HUVEC [1]): 19%; IC50 (HUVEC [1]): 1.84 µM; more potent against HUVEC than Jurkat T (Jurkat-T; 3H-T uptake): about 8 times; IC50 (Jurkat-T): 1.28 ± 0.3 µM; b = bottom value of the curve, Calcein-AM HFF (HFF): 38%; IC50 (HFF): 37.3 ± 2.1 µM; selectivity for HUVEC inhibition than HFF (HFF; calcein-AM): ~30 times; b = bottom value in the dose-response curve, hMetAP2 (hMetAP2): 26%; Immunoblot Ac-p53 (SIRT1): − (−, <2.0); effect on the levels of Ac-p53 (SIRT1; HUVEC): no effect; more potent against HUVEC than HeLa (HeLa; 3H-T uptake): about 8 times; IC50 (HeLa): 2.36 ± 0.5 µM
O=[N+]([O-])c1cc(Cl)c2cccnc2c1O [Entry 44] |  |  | > 15 µM | > 15 µM | 7.73 ± 0.77 µM |  | 
CC(C)S(=O)(=O)Nc1ccc(O)c2ncccc12 [Entry 41, N-(8-Hydroxyquinolin-5-yl)propane-2-sulfonamide] | > 40 µM | 12.9 ± 0.13 µM |  |  |  | > 40 µM | 
CC(C)(C)C(=O)Oc1ccc([N+](=O)[O-])c2cccnc12 [Entry 46, 5-nitroquinolin-8-yl pivalate] | > 15 µM |  |  |  |  | 0.434 ± 0.1 µM | Immunoblot Met-14-3-3γ (MetAP): + (+, ≥1.5); Immunoblot Ac-p53 (SIRT1): ++ (++, 7.1–11.6)
O=C(Nc1ccc(F)cc1)Oc1c(Cl)cc(Cl)c2cccnc12 [Entry 25, 5,7-Dichloroquinolin-8-yl 4-fluorophenylcarbamate] | > 15 µM |  |  |  |  | > 15 µM | IC50 (HUVEC [2]; [8]): 3.58 ± 0.9 µM
O=C(Nc1cc(F)cc(F)c1)Oc1ccc(Cl)c2cccnc12 [Entry 23, 5-Chloroquinolin-8-yl 3,5-difluorophenylcarbamate] | > 15 µM |  |  |  |  | > 15 µM | IC50 (HUVEC [2]; [8]): 2.2 ± 0.1 µM
O=C(NCCCl)Oc1c(Cl)cc(Cl)c2cccnc12 [Entry 21, 5,7-Dichloroquinolin-8-yl 2-chloroethylcarbamate] | > 15 µM |  |  |  |  |  | IC50 (HUVEC [2]; [8]): 2.62 ± 0.5 µM
COc1ccc(CN(Cc2ccc(OC)cc2)c2ccc(O)c3ncccc23)cc1 [Entry 37, 5-(N,N-Di[(4-methoxy)benzyl])amino-8-hydroxyquinoline] | 1.46 ± 0.3 µM | 0.551 ± 0.08 µM |  |  |  | > 40 µM | b = bottom value in the dose-response curve, hMetAP1 (hMetAP1): 32%
Cc1ccc(S(=O)(=O)Nc2cccc3cccnc23)cc1 [Entry 32, 8-quinolinyl p-toluenesulfonamide] | 6.97 ± 0.25 µM | 0.308 ± 0.04 µM |  |  |  | > 15 µM | Immunoblot Met-14-3-3γ (MetAP): − (−, >1.5); effect on the levels of Met-14-3-3γ (MetAP): no effect; IC50 (HUVEC [1]): 1.47 ± 0.2 µM; IC50 (Jurkat-T): 0.79 ± 0.08 µM; b = bottom value of the curve, Calcein-AM HFF (HFF): 21%; IC50 (HFF): 0.909 ± 0.12 µM; Immunoblot Ac-p53 (SIRT1): − (−, <2.0); effect on the levels of Ac-p53 (SIRT1; HUVEC): no effect; b = bottom value in the dose-response curve, hMetAP1 (hMetAP1): 21%; IC50 (HeLa): 1.12 ± 0.2 µM

Compound | IC50 (hMetAP1; [3]) | IC50 (HUVEC [2]; [4]) | IC50 (hMetAP2; [5]) | IC50 (hMetAP1; [6]) | IC50 (HUVEC [2]; [7]) | IC50 (hMetAP2) | also measured
Oc1c(I)cc(I)c2cccnc12 [Entry 11] |  |  | > 15 µM | > 15 µM | 2.62 ± 0.08 µM |  | 
CCOC(=O)COc1ccc([N+](=O)[O-])c2cccnc12 [Entry 49, ethyl 2-(5-nitroquinolin-8-yloxy)acetate] | > 15 µM | 7.3 ± 0.81 µM |  |  |  | > 15 µM | 
CCCCCCN(CCCCCC)c1ccc(O)c2ncccc12 [Entry 36, 5-(N,N-Di-n-hexyl)amino-8-hydroxyquinoline] | > 40 µM | 0.789 ± 0.21 µM |  |  |  | > 40 µM | 
C=CCOc1ccc(Cl)c2cccnc12 [Entry 27, 5-chloro-8-allyloxyquinoline] | > 15 µM | > 50 µM |  |  |  | > 50 µM | inhibition at 10 µM (hMetAP2): > 90%
CC(=O)Nc1ccc(O)c2ncccc12 [Entry 38] |  |  | > 40 µM | > 40 µM | 10.2 ± 1.1 µM |  | b = bottom value in the dose-response curve, HUVEC (HUVEC [2]; 3H-T uptake, noted only when above 15%): 28%
OCCOc1ccc(Cl)c2cccnc12 [Entry 29] |  |  | > 15 µM | > 15 µM | 2.4 ± 0.3 µM |  | 
Cc1ccc2c([N+](=O)[O-])cc([N+](=O)[O-])c(O)c2n1 [Entry 43] |  |  | > 15 µM | 17.3 ± 1.7 µM | 15.7 ± 1.3 µM |  | 
CCOP(=O)(OCC)Oc1ccc(Cl)c2cccnc12 [Entry 26, 5-chloroquinolin-8-yl diethyl phosphate] | > 15 µM | > 50 µM |  |  |  | > 15 µM | 
CCCCCC(=O)Nc1ccc(O)c2ncccc12 [Entry 39, N-(8-Hydroxyquinolin-5-yl)hexanamide] | > 40 µM | 8.45 ± 0.91 µM |  |  |  | > 40 µM | 
Oc1c(CN2CCOCC2)ccc2cccnc12 [Entry 12] |  |  | > 15 µM | > 50 µM | > 20 µM |  | 
Nc1cc(Cl)c2cccnc2c1O [Entry 45] |  |  | > 15 µM | > 40 µM | 0.273 ± 0.07 µM |  | Immunoblot Met-14-3-3γ (MetAP): − (−, >1.5); effect on the levels of Met-14-3-3γ (MetAP): no effect; Immunoblot Ac-p53 (SIRT1): − (−, <2.0); effect on the levels of Ac-p53 (SIRT1; HUVEC): no effect
Oc1ccc(Cl)c2cccnc12 [Entry 4, Cloxyquin, reference compound] |  | 1.41 ± 0.1 µM |  |  |  |  | 
O=C(Nc1ccc(O)c2ncccc12)N1CCOCC1 [Entry 42, N-(8-Hydroxyquinolin-5-yl)morpholine-4-carboxamide] | > 40 µM | 1.88 ± 0.3 µM |  |  |  | > 40 µM | 
Cc1ccc2cccc(O)c2n1 [Entry 2] |  |  | > 15 µM | > 15 µM | 2.7 ± 0.61 µM |  | 
Oc1c(C(Nc2nccs2)c2ccco2)cc(Cl)c2cccnc12 (centres unmarked) [Entry 19, 5-Chloro-7-(furan-2-yl(thiazole-2-ylamino)methyl)quinolin-8-ol] | > 50 µM | 2.53 ± 0.13 µM |  |  |  | 2.75 ± 0.4 µM | 
NC(=O)COc1ccc([N+](=O)[O-])c2cccnc12 [Entry 50, 2-(5-nitroquinolin-8-yloxy)acetamide] | > 15 µM | 6.3 ± 1.4 µM |  |  |  | 1.06 ± 0.5 µM | 
O=C(Nc1ccccc1)Oc1ccc(Cl)c2cccnc12 [Entry 22, 5-chloroquinolin-8-yl phenylcarbamate] | > 15 µM |  |  |  | 1.21 ± 0.51 µM | 5.26 ± 0.6 µM | b = bottom value in the dose-response curve, hMetAP2 (hMetAP2): 24%; inhibition at 10 µM (hMetAP2): > 90%; IC50 (HUVEC [2]; [8]): 1.2 µM
Oc1cccc2cccnc12 [Entry 1, 8-hydroxyquinoline] |  | 6.21 ± 1.1 µM |  |  |  |  | IC50 (hMetAP1; IC50 hMetAP1): > 15 µM
CCN(CC)c1ccc(O)c2ncccc12 [Entry 35, 5-(N,N-Diethyl)amino-8-hydroxyquinoline] | 7.21 ± 1.3 µM | 0.329 ± 0.17 µM |  |  |  | 20.1 µM | b = bottom value in the dose-response curve, hMetAP2 (hMetAP2): 25%; b = bottom value in the dose-response curve, hMetAP1 (hMetAP1): 29%
